Tests used:
[1] = system: Brain; experiment: Drug uptake in rat brain at 6 ug/ml, iv at 10 mins by LC/MS analysis; type: ADME, organism-based; conditions: in vivo
In short: (§1)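 Male Sprague-Dawley rats (230–280 g), non-anesthetised. Ligand in 25% β-cyclodextrin diluted to 6 μg/mL and given iv via tail vein at 0.5 mL/kg (3 μg/kg), n = 3–4 per group. Rats killed at 10, 20, 40 or 60 min. Hypothalamus and striatum extracted in acetonitrile/0.1% formic acid and quantified by LC-MS/MS against spiked brain standards. Result expressed as %SUV.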

[2] = system: Brain; experiment: Drug uptake in rat brain at 6 ug/ml, iv after 1 hr by LC/MS analysis; type: ADME, organism-based; conditions: in vivo; in short: as §1
[3] = system: Brain; experiment: Drug uptake in rat brain at 6 ug/ml, iv up to 1 hr by LC/MS analysis; type: ADME, organism-based; conditions: in vivo; in short: as §1
[4] = Lipophilicity, log D of the compound by shake flask method; type: physicochemical; conditions: octanol/water
In short: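 Shake-flask log D at pH 7.4 on the nonradioactive compound. Each enantiomer was measured.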

[5] = Drug uptake in SB612111-pretreated monkey lateral temporal cortex at 4.92 to 6.6 mCi, iv administered at 10 mins post SB612111-treatment measured within 10 mins by PET imaging analysis; type: ADME, organism-based, Macaca mulatta; conditions: rhesus monkey, in vivo
[6] = Drug uptake in monkey caudate at 4.92 to 6.6 mCi, iv administered as bolus dose measured up to 20 mins by PET imaging analysis; type: ADME, organism-based, Macaca mulatta, Caudate nucleus; conditions: rhesus monkey, in vivo
[7] = Drug uptake in monkey lateral temporal cortex at 4.92 to 6.6 mCi, iv administered as bolus dose measured up to 20 mins by PET imaging analysis; type: ADME, organism-based, Macaca mulatta; conditions: rhesus monkey, in vivo
[8] = Drug uptake in SB612111-pretreated monkey cerebellum at 4.92 to 6.6 mCi, iv administered at 10 mins post SB612111-treatment measured within 10 mins by PET imaging analysis; type: ADME, organism-based, Macaca mulatta; conditions: rhesus monkey, in vivo
[9] = Drug uptake in monkey amygdala at 4.92 to 6.6 mCi, iv administered as bolus dose measured at 120 mins by PET imaging analysis; type: ADME, organism-based, Macaca mulatta; conditions: rhesus monkey, in vivo, 2 h
[10] = Drug uptake in SB612111-pretreated monkey caudate at 4.92 to 6.6 mCi, iv administered at 10 mins post SB612111-treatment measured within 10 mins by PET imaging analysis; type: ADME, organism-based, Macaca mulatta, Caudate nucleus; conditions: rhesus monkey, in vivo
[11] = Drug uptake in SB612111-pretreated monkey hypothalamus at 4.92 to 6.6 mCi, iv administered at 10 mins post SB612111-treatment measured from 10 to 120 mins by PET imaging analysis; type: ADME, organism-based, Macaca mulatta; conditions: rhesus monkey, in vivo
[12] = Drug uptake in monkey caudate at 4.92 to 6.6 mCi, iv administered as bolus dose measured at 120 mins by PET imaging analysis; type: ADME, organism-based, Macaca mulatta, Caudate nucleus; conditions: rhesus monkey, in vivo, 2 h
[13] = Drug uptake in monkey hypothalamus at 4.92 to 6.6 mCi, iv administered as bolus dose measured at 120 mins by PET imaging analysis; type: ADME, organism-based, Macaca mulatta; conditions: rhesus monkey, in vivo, 2 h
[14] = Drug uptake in SB612111-pretreated monkey amygdala at 4.92 to 6.6 mCi, iv administered at 10 mins post SB612111-treatment measured from 10 to 120 mins by PET imaging analysis; type: ADME, organism-based, Macaca mulatta; conditions: rhesus monkey, in vivo
[15] = Drug uptake in SB612111-pretreated monkey caudate at 4.92 to 6.6 mCi, iv administered at 10 mins post SB612111-treatment measured from 10 to 120 mins by PET imaging analysis; type: ADME, organism-based, Macaca mulatta, Caudate nucleus; conditions: rhesus monkey, in vivo
[16] = Drug uptake in SB612111-pretreated monkey hypothalamus at 4.92 to 6.6 mCi, iv administered at 10 mins post SB612111-treatment measured within 10 mins by PET imaging analysis; type: ADME, organism-based, Macaca mulatta; conditions: rhesus monkey, in vivo
[17] = Drug uptake in monkey cerebellum at 4.92 to 6.6 mCi, iv administered as bolus dose measured at 120 mins by PET imaging analysis; type: ADME, organism-based, Macaca mulatta; conditions: rhesus monkey, in vivo, 2 h
[18] = Drug uptake in monkey hypothalamus at 4.92 to 6.6 mCi, iv administered as bolus dose measured up to 20 mins by PET imaging analysis; type: ADME, organism-based, Macaca mulatta; conditions: rhesus monkey, in vivo
[19] = Drug uptake in monkey lateral temporal cortex at 4.92 to 6.6 mCi, iv administered as bolus dose measured at 120 mins by PET imaging analysis; type: ADME, organism-based, Macaca mulatta; conditions: rhesus monkey, in vivo, 2 h
[20] = Drug uptake in SB612111-pretreated monkey cerebellum at 4.92 to 6.6 mCi, iv administered at 10 mins post SB612111-treatment measured from 10 to 120 mins by PET imaging analysis; type: ADME, organism-based, Macaca mulatta; conditions: rhesus monkey, in vivo
[21] = Drug uptake in monkey cerebellum at 4.92 to 6.6 mCi, iv administered as bolus dose measured up to 20 mins by PET imaging analysis; type: ADME, organism-based, Macaca mulatta; conditions: rhesus monkey, in vivo
[22] = Drug uptake in monkey amygdala at 4.92 to 6.6 mCi, iv administered as bolus dose measured up to 20 mins by PET imaging analysis; type: ADME, organism-based, Macaca mulatta; conditions: rhesus monkey, in vivo
[23] = Drug uptake in SB612111-pretreated monkey lateral temporal cortex at 4.92 to 6.6 mCi, iv administered at 10 mins post SB612111-treatment measured from 10 to 120 mins by PET imaging analysis; type: ADME, organism-based, Macaca mulatta; conditions: rhesus monkey, in vivo
[24] = Drug uptake in SB612111-pretreated monkey amygdala at 4.92 to 6.6 mCi, iv administered at 10 mins post SB612111-treatment measured within 10 mins by PET imaging analysis; type: ADME, organism-based, Macaca mulatta; conditions: rhesus monkey, in vivo
[25] = Drug uptake in monkey caudate at 4.92 to 6.6 mCi, iv administered as bolus dose measured at 90 mins by PET imaging analysis; type: ADME, organism-based, Macaca mulatta, Caudate nucleus; conditions: rhesus monkey, in vivo
[26] = Drug uptake in SB612111-pretreated monkey cerebellum at 4.92 to 6.6 mCi, iv administered at 10 mins post SB612111-treatment measured from 10 to 90 mins by PET imaging analysis; type: ADME, organism-based, Macaca mulatta; conditions: rhesus monkey, in vivo
[27] = Drug uptake in SB612111-pretreated monkey hypothalamus at 4.92 to 6.6 mCi, iv administered at 10 mins post SB612111-treatment measured from 10 to 90 mins by PET imaging analysis; type: ADME, organism-based, Macaca mulatta; conditions: rhesus monkey, in vivo
[28] = Drug uptake in monkey lateral temporal cortex at 4.92 to 6.6 mCi, iv administered as bolus dose measured at 90 mins by PET imaging analysis; type: ADME, organism-based, Macaca mulatta; conditions: rhesus monkey, in vivo
[29] = Drug uptake in SB612111-pretreated monkey lateral temporal cortex at 4.92 to 6.6 mCi, iv administered at 10 mins post SB612111-treatment measured from 10 to 90 mins by PET imaging analysis; type: ADME, organism-based, Macaca mulatta; conditions: rhesus monkey, in vivo
[30] = Drug uptake in SB612111-pretreated monkey amygdala at 4.92 to 6.6 mCi, iv administered at 10 mins post SB612111-treatment measured from 10 to 90 mins by PET imaging analysis; type: ADME, organism-based, Macaca mulatta; conditions: rhesus monkey, in vivo
[31] = Drug uptake in monkey amygdala at 4.92 to 6.6 mCi, iv administered as bolus dose measured at 90 mins by PET imaging analysis; type: ADME, organism-based, Macaca mulatta; conditions: rhesus monkey, in vivo
[32] = Drug uptake in SB612111-pretreated monkey caudate at 4.92 to 6.6 mCi, iv administered at 10 mins post SB612111-treatment measured from 10 to 90 mins by PET imaging analysis; type: ADME, organism-based, Macaca mulatta, Caudate nucleus; conditions: rhesus monkey, in vivo
[33] = Drug uptake in monkey hypothalamus at 4.92 to 6.6 mCi, iv administered as bolus dose measured at 90 mins by PET imaging analysis; type: ADME, organism-based, Macaca mulatta; conditions: rhesus monkey, in vivo
[34] = Drug uptake in monkey cerebellum at 4.92 to 6.6 mCi, iv administered as bolus dose measured at 90 mins by PET imaging analysis; type: ADME, organism-based, Macaca mulatta; conditions: rhesus monkey, in vivo
[35] = molecular target: Nociceptin receptor (Homo sapiens, UniProt P41146); experiment: Displacement of [3H]nociceptin from human recombinant NOP receptor expressed in CHO cells after 60 mins by microbeta scintillation counting; type: cell-based
[36] = Lipophilicity, log D of the compound by radiometric method; type: physicochemical; conditions: octanol/water
In short: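 log D at pH 7.4 measured radiometrically on the carbon-11-labelled form of the ligand. Six determinations, reported as mean ± SD.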

Sequence of Nociceptin receptor (P41146 whole entry): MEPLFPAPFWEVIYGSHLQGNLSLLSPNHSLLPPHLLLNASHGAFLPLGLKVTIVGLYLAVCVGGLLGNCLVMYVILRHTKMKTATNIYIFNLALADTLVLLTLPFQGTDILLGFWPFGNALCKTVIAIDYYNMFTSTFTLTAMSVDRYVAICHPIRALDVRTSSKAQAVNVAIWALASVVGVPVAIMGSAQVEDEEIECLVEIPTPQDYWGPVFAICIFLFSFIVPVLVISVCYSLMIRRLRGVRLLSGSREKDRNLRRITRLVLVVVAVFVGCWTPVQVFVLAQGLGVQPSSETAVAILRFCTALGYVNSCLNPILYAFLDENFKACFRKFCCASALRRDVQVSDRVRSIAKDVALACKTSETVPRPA

For `CC(C)N(C)C(=O)[C@@H](Cc1ccccc1F)CN1CCC2(CC1)OCCc1cc(F)sc12`, the SUV [1] was 453%, the Drug uptake [2] was “Not Active” and the Drug uptake [3] was “Active”.

`CC(C)N(C)C(=O)[C@H](Cc1ccccc1F)CN1CCC2(CC1)OCCc1cc(F)sc12` showed a logD [4] of 4.47.

For `CNC(=O)[C@@H](Cc1ccccc1Cl)CN1CCC2(CC1)OCCc1cc(F)sc12`, the SUV [1] was 280%, the Drug uptake [2] was “Not Active” and the Drug uptake [3] was “Active”.

`CNC(=O)[C@H](Cc1ccccc1Cl)CN1CCC2(CC1)OCCc1cc(F)sc12` gave a logD [4] of 3.9.

In the case of `CC(C)N([11CH3])C(=O)[C@@H](Cc1ccccc1F)CN1CCC2(CC1)OCCc1cc(F)sc12`, the Drug uptake [5] is reported as “Active”, the Drug uptake [6] is reported as “Active” and the Drug uptake [7] is reported as “Active”. The Drug uptake [8] was “Active”, the Drug uptake [9] was “Not Active” and the Drug uptake [10] was “Active”. The Drug uptake [11] was “Not Active”, the Drug uptake [12] was “Not Active” and the Drug uptake [13] was “Not Active”. The Drug uptake [14] was “Not Active”, the Drug uptake [15] was “Not Active” and the Drug uptake [16] was “Active”. For the same compound, the Drug uptake [17] was “Not Active”, the Drug uptake [18] was “Active” and the Drug uptake [19] was “Not Active”. For the same compound, the Drug uptake [20] was “Not Active”, the Drug uptake [21] was “Active” and the Drug uptake [22] was “Active”. For the same compound, the Drug uptake [23] was “Not Active” and the Drug uptake [24] was “Active”.

With `[11CH3]NC(=O)[C@@H](Cc1ccccc1Cl)CN1CCC2(CC1)OCCc1cc(F)sc12` the Drug uptake [5] was “Active”, the Drug uptake [6] was “Active” and the Drug uptake [7] was “Active”. The Drug uptake [8] was “Active”, the Drug uptake [25] was “Not Active” and the Drug uptake [10] was “Active”. For the same compound, the Drug uptake [26] was “Not Active”, the Drug uptake [27] was “Not Active” and the Drug uptake [16] was “Active”. The Drug uptake [18] was “Active”, the Drug uptake [28] was “Not Active” and the Drug uptake [29] was “Not Active”. For the same compound, the Drug uptake [30] was “Not Active”, the Drug uptake [21] was “Active” and the Drug uptake [22] was “Active”. The Drug uptake [31] was “Not Active”, the Drug uptake [32] was “Not Active” and the Drug uptake [33] was “Not Active”. The Drug uptake [24] was “Active” and the Drug uptake [34] was “Not Active”.

Work on `NC(=O)[C@@H](Cc1ccccc1Cl)CN1CCC2(CC1)OCCc1cc(F)sc12` yielded a Ki [35] of 0.101 nM.

Compound `NC(=O)[C@H](Cc1ccccc1Cl)CN1CCC2(CC1)OCCc1cc(F)sc12` has a Ki [35] of 17.1 nM.

In the case of `CNC(=O)[C@@H](Cc1ccccc1F)CN1CCC2(CC1)OCCc1cc(F)sc12` [NOP-1A], the logD [36] is reported as 3.41, the SUV [1] is reported as 280% and the Drug uptake [2] is reported as “Not Active”. The Drug uptake [3] was “Active”.

From ChEMBL document CHEMBL2202974 (J Med Chem, 2011)
